Each structure is given as a SMILES string. Active and inactive are the calls of the source. No cut-off for these calls is given here.

EC50 and Activity data for five compounds are collected here from ChEMBL document CHEMBL1250435, “Synthesis of a series of caffeic acid phenethyl amide (CAPA) fluorinated derivatives: comparison of cytoprotective effects to caffeic acid phenethyl ester (CAPE)” (Bioorg Med Chem, 2010).

Data set [1] concerns HUVEC. Put plainly: Cytoprotective activity against H2O2-induced oxidative stress in HUVEC cells after 18 hrs by Cell-Titer Blue assay. Particulars: Homo sapiens. Type of data set: functional, cell-based. The method, boiled down:
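Confluent HUVEC (population doublings 2–5, gelatin-coated 96-well) pretreated 5 h at 37 °C with compound at 1, 5, 20, 40 and 60 µM (DMSO stock diluted in MCDB 131), washed twice, exposed to 2 mM H2O2 for 1 h at 37 °C, then 18 h recovery in complete MCDB 131. Viability by 10% CellTiter-Blue fluorescence. % cytoprotection = (well − DMSO+H2O2 mean)/DMSO-only mean. EC50 by linear regression of first three points.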

In data set [2] the test system is HUVEC. The data set is described as follows: Cytoprotective activity against H2O2-induced oxidative stress in HUVEC cells at 20 uM after 18 hrs by Cell-Titer Blue assay. The class given is functional, cell-based. Particulars: Homo sapiens. The gist of the method:
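Confluent HUVEC (passage doublings 2–5) incubated 5 h at 37 °C with compound at 20 µM in MCDB 131 (from DMSO stock), washed twice with MCDB 131, then 2 mM H2O2 for 1 h at 37 °C. H2O2 removed, cells recovered 18 h in complete medium. Viability by 10% CellTiter-Blue fluorescence, compared with vehicle+H2O2 and unexposed cells. Mean ± SD, ANOVA with Tukey-Kramer.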

Data set [3] has as its system HUVEC. Put plainly: Cytotoxicity against HUVEC cells at 10 to 60 uM after 24 hrs by Cell-Ttiter blue assay. The class given is cell-based. Particulars: human. The gist of the method:
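Confluent HUVEC (population doublings 2–5) exposed 24 h at 37 °C to compound at 10, 20, 40 or 60 µM, diluted from DMSO stock into MCDB 131 (vehicle 0.1% DMSO). Medium replaced with 10% CellTiter-Blue for 2 h at 37 °C, fluorescence read at ex 545/em 590 nm. Viability expressed as % of vehicle control; below 90% of control scored toxic.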

For orientation: EC50 means the concentration that produces a half-maximal response. A lower EC50 goes with higher potency in that assay. In the data set on HUVEC [1], `O=C(/C=C/c1ccc(O)c(O)c1)NCCc1ccccc1` [CAFFEIC ACID PHENETHYL AMIDE] yielded an EC50 of 2 µM.

Turning to `O=C(/C=C/c1cc(O)c(O)cc1F)NCCc1ccccc1`, in the data set on HUVEC [2], the result was Active.

With `O=C(/C=C/c1ccc(O)c(F)c1)NCCc1ccccc1`, the result in the data set on HUVEC [2] was Active.

Consider `O=C(/C=C/c1ccc(O)c(O)c1)OCCc1ccccc1` [CAFFEIC ACID PHENETHYL ESTER], for which the response in the data set with HUVEC [1] was half-maximal at 8 µM (EC50).

With `O=C(/C=C/c1cc(O)c(O)c(F)c1)NCCc1ccccc1`, in the data set on HUVEC [2], the result was Active. Further, the Activity result in the data set on HUVEC [3] is given as “Toxic”.
